The target of data set [1] is T1, C3a anaphylatoxin chemotactic receptor (Homo sapiens) (UniProt Q16581).
T1 sequence (whole entry): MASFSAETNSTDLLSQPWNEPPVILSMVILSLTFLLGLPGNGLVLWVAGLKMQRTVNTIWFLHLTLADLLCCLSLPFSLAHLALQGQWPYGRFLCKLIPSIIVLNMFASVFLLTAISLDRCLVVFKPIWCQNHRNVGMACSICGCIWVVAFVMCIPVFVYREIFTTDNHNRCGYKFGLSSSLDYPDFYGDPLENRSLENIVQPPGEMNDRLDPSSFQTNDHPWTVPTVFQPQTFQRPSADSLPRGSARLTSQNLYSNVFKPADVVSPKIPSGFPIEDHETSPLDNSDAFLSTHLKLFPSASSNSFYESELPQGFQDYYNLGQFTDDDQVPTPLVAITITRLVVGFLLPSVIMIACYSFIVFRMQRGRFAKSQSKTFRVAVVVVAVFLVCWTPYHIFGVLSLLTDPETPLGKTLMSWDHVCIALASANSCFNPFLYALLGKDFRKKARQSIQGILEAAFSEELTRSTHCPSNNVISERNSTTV
Nature of the data set: Potency index, ratio of SB290157 IC50 to test compound IC50 for antagonist activity at C3a receptor in human MDM cells. Format: cell-based.

A short description of data set [2]: Elimination half-life in Wistar rat at 1 mg/kg, iv by LC-MS/MS analysis. Format: ADME, organism-based. Conditions: in vivo, read-out: beta t1/2. The method, boiled down:
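Male Wistar rats with jugular vein catheter, fasted overnight; dosed p.o. by gavage in olive oil or i.v. via catheter in 50% DMSO. Blood drawn from conscious unrestrained rats 5 min before dosing, then 5, 15, 30 min and 1–8 h after. Volume replaced with heparinized saline. Rats fed after 4 h sample. n = 3 per route.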

The test system of data set [3] is Rattus norvegicus. Nature of the data set: Antiinflammatory activity in Wistar rat model of BR103-induced paw edema assessed as reduction in hind paw swelling at 10 mg/kg, po administered via gavage pretreated for 2 hrs followed by BR103 challenge and measured after 30 mins by digital caliper method relative to control. It counts as functional. On the set-up: scale not given: the % may be the effect or the level left. Summed up: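 Male Wistar rats were given antagonist at 10 mg/kg by oral gavage in olive oil 2 h before intraplantar BR103 (350 μg in 100 μL of 5% DMSO). Sham paws received vehicle; sham and control rats received olive oil only. Paw thickness and width were measured with digital calipers at 0, 0.5, 1 and 2 h after agonist; n = 3 per group.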

The target of data set [4] is T2, C5a anaphylatoxin chemotactic receptor 1 (Homo sapiens) (UniProt P21730).
T2 sequence (whole entry): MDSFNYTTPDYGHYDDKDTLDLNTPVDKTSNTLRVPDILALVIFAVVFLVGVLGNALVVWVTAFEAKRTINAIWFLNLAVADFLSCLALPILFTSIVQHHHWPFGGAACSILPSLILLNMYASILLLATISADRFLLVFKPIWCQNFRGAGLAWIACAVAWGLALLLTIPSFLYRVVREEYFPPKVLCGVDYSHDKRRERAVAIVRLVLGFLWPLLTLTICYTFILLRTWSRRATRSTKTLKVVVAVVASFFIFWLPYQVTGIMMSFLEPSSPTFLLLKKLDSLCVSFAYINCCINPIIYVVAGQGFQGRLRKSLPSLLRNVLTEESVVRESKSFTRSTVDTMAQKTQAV
Nature of the data set: Antagonist activity at C5a receptor in human MDM cells assessed as inhibition of C5a-induced intracellular calcium release preincubated for 30 mins followed by C5a addition and measured at 1 sec interval for => 200 secs by Fluo-3 AM dye-based FLIPR assay. Format: functional, cell-based. The method, boiled down:
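HMDMs from CD14+ monocytes after 7 days in M-CSF; 5 × 10⁴ cells/well seeded overnight. Cells loaded 1 h at 37 °C with 4 μM Fluo-3 AM, then washed into HBSS with 2.5 mM probenecid and 20 mM HEPES, pH 7.4. Antagonist preincubated 30 min at 37 °C before C5a. Fluorescence (ex 495/em 520 nm) read every 1 s for ≥200 s.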

The test system of data set [5] is Rattus norvegicus. Nature of the data set: Antiinflammatory activity in Wistar rat model of BR103-induced paw edema assessed as reduction in histamine release at 10 mg/kg, po administered via gavage pretreated for 2 hrs followed by BR103 challenge and measured after 30 mins by immunohistochemical analysis. Format: functional, organism-based. Summed up:
(§1)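 Male Wistar rats 7–8 weeks old, given 10 mg/kg p.o. in olive oil 2 h before i.pl. BR103 (350 μg/paw). Sham/control received olive oil. Left paw plantar tissue taken 30 min after agonist and fixed in formalin. Frozen 5 μm sections stained with alcian blue/safranin O, or immunostained for tryptase, histamine or ED1. Positive cells quantified; n = 5 per group, one-way ANOVA.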

The test system of data set [6] is Rattus norvegicus. In words: Antiinflammatory activity in Wistar rat model of BR103-induced paw edema assessed as reduction in Cd244 gene expression at 10 mg/kg, po administered via gavage pretreated for 2 hrs followed by BR103 challenge and measured after 30 mins by SYBR green dye based RT-PCR analysis. Format: functional, organism-based. The method, boiled down: (§2)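 Rats given 10 mg/kg p.o. in olive oil 2 h before i.pl. BR103 (350 μg/paw). Paws collected 0.5 h after agonist and homogenized in TRIsure for RNA. qPCR run in duplicate, normalized to Hprt, with fold change relative to sham. n = 3–5 male Wistar rats per group.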

Data set [7] concerns the target T1, C3a anaphylatoxin chemotactic receptor (Homo sapiens). In words: Antagonist activity at C3a receptor in human MDM cells assessed as inhibition of C3a-induced intracellular calcium release preincubated for 30 mins followed by C3a addition and measured at 1 sec interval for => 200 secs by Fluo-3 AM dye-based FLIPR assay. It counts as functional, cell-based. The method, boiled down: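 Macrophages were derived from CD14⁺ monocytes (M-CSF, 7 days) and dye-loaded with 4 μM Fluo-3 AM for 1 h at 37 °C in HBSS/probenecid/HEPES, pH 7.4. Antagonist was preincubated for 30 min at 37 °C before addition of synthetic full-length human C3a (100 nM). FLIPR fluorescence was read at ex 495/em 520 nm. Percent response was plotted against log concentration; n ≥ 3.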

Data set [8] concerns Rattus norvegicus. In words: Antiinflammatory activity in Wistar rat model of BR103-induced paw edema assessed as reduction in number of ED1-positive macrophages at 10 mg/kg, po administered via gavage pretreated for 2 hrs followed by BR103 challenge and measured after 30 mins by immunohistochemical analysis. Format: functional, organism-based. Summed up: as §1
In data set [9] the test system is Rattus norvegicus. Nature of the data set: Antiinflammatory activity in Wistar rat model of BR103-induced paw edema assessed as reduction in Il10 gene expression at 10 mg/kg, po administered via gavage pretreated for 2 hrs followed by BR103 challenge and measured after 30 mins by SYBR green dye based RT-PCR analysis. It counts as functional, organism-based. Summed up: as §2

In data set [10] the test system is Rattus norvegicus. In words: Antiinflammatory activity in Wistar rat model of BR103-induced paw edema assessed as reduction in hind paw swelling at 30 mg/kg, po administered via gavage pretreated for 6 to 8 hrs followed by BR103 challenge and measured after 30 mins by digital caliper method relative to control. Format: functional. Details: scale not given: the % may be the effect or the level left. The method, boiled down:
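For duration of action, antagonist was given at 30 mg/kg by oral gavage in olive oil at 1, 2, 4, 6, 8 or 12 h before intraplantar BR103 (350 μg/paw) in male Wistar rats. Controls received olive oil 2 h before challenge. Paw thickness and width were measured with calipers at 0 and 0.5 h; n = 3 per group.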

Data set [11] relates to Rattus norvegicus. Nature of the data set: Antiinflammatory activity in Wistar rat model of BR103-induced paw edema assessed as reduction in Il6 gene expression at 10 mg/kg, po administered via gavage pretreated for 2 hrs followed by BR103 challenge and measured after 30 mins by SYBR green dye based RT-PCR analysis. Format: functional, organism-based. The method, boiled down: as §2

Calls of active or inactive are those of the source. The calls are words filed in the database; no cut-off is given here.

Consider `Cc1cc(C(c2ccc(Cl)cc2)c2ccc(Cl)cc2)sc1C(=O)N[C@@H](CCCNC(=N)N)C(=O)O`, for which the Ratio IC50 in data set [1] was found to be 100. Besides, the half-life in data set [2] amounted to 3.18 h. Moreover, the Activity in data set [3] is given as 65%; in [10] it was 85%. Also, in data set [4], the inhibition entry was “inactive”. The outcome in data set [5], in data set [6], in [8], in [9] and in data set [11] was Active. Also, in data set [7], the inhibition result was “Dose-dependent effect”.

The record behind these values is ChEMBL document CHEMBL4376878, “Potent Thiophene Antagonists of Human Complement C3a Receptor with Anti-Inflammatory Activity” (J Med Chem, 2020).
